The values below come from PubChem BioAssay.

Experiment [1] in a line: inhibitors of TNFa-induced NFkB p65 translocation, primary screen, imaging, HUVEC, MLSMR starter and 10KST1 sets (AID 438;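 active means inhibition above 20% together with a positive visual image hit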;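 further: compound added about 3h40 before a 20 min TNFalpha stimulation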;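 on inhibition: signal is the nuclear over cytoplasmic p65 intensity ratio per well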). The note with it: HUVEC TNFa-induced p65 nuclear translocation; cell count: measured here: nuclei count (cytotoxicity indicator), at 2.08 µM; inhibition: at 2 µM, stronger effect = higher value, 0% TNFa-plus-vehicle, 100% no-TNFa wells.
Experiment [2] can be described thus: inhibitors of mutant huntingtin aggregation, primary screen, imaging, exon1htt(103Q)mCFP cells, high-content imaging (AID 483;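 active means visual image review flags a hit and inhibition of aggregation exceeds 20%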;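 further: compound exposure lasted 3 days before fixation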;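 on nuclei count: percent of the per-plate median nuclei count of sample wells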). To be noted: exon1htt(103Q)mCFP cell line, aggregate imaging, at 2 µM; inhibition of aggregation: stronger effect = higher value; nuclei count: measured here: cell count, toxicity.
Experiment [3] in a line: inhibitors of E-selectin induction by TNFa, primary screen, imaging, HUVEC, immunofluorescence, MLSMR starter and 10KST1 sets (AID 487;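 active means visually confirmed hit in the image check and inhibition above 20%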;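 on inhibition: signal is fraction of cell area covered by stained E-selectin grains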;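 on nuclei count: 100% = median nuclei count of all wells on the same plate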). To be noted: HUVEC TNFalpha-induced E-selectin immunofluorescence imaging, at 2 µM; inhibition: stronger effect = higher value; nuclei count: measured here: cell number, toxicity.
The target of experiment [4] is Voltage-gated potassium channel subunit beta-2 (Rattus norvegicus) (UniProt P62483). Description: KvBeta enzyme negative modulators, primary screen, biochemical, NADPH fluorescence (AID 622;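 active means fluorescence slope higher than the sample average by over 3 SD, cut at about -0.22 in these data, passing the limit was not always enough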;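 further: slope of raw intensity against log time taken from 70 to 1610 s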). The note with it: recombinant KvBeta, 4-cyanobenzaldehyde reduction, at 10 µM, stronger effect = higher value.
Voltage-gated potassium channel subunit beta-2 (Rattus norvegicus), sequence (P62483 whole entry, looked up): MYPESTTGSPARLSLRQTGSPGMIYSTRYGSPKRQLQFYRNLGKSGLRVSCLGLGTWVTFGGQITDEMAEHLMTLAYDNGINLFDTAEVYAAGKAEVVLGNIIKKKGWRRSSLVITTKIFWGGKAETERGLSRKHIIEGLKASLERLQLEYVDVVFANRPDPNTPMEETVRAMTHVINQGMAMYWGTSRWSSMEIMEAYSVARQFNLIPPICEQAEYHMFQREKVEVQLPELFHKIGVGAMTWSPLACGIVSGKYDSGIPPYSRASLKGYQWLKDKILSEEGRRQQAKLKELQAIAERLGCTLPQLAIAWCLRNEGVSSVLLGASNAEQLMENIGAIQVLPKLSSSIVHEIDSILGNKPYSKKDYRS
The target is the same in experiment [5]. In words: KvBeta positive modulators, primary screen, biochemical, NADPH fluorescence (AID 623;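 active means NADPH fluorescence slope more negative than the mean of all samples by about 3 SD, 99.7% confidence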;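 further: fluorescence intensity change per second fitted from 20 to 320 s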). The note with it: Recombinant KvBeta, NADPH fluorescence decrease slope, 10 min; at 10 µM; stronger effect = lower value.
The target in experiment [6] is Alpha-2C adrenergic receptor (Homo sapiens) (UniProt P18825). In words: modulators of alpha2C/GIRK thallium flux, primary screen, cell-based, HEK293 alpha2C/GIRK1/2 (AID 624;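 active means fluorescence slope after compound addition differing from the mean of all screened samples at 99.7% confidence, in either direction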;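 further: slope of fluorescence ratio to pre-addition baseline per second over 15 to 24 s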). The note with it: thallium flux BTC fluorescence, at 10 µM, actives lie on both sides.
Alpha-2C adrenergic receptor (Homo sapiens), sequence (P18825 whole entry, looked up): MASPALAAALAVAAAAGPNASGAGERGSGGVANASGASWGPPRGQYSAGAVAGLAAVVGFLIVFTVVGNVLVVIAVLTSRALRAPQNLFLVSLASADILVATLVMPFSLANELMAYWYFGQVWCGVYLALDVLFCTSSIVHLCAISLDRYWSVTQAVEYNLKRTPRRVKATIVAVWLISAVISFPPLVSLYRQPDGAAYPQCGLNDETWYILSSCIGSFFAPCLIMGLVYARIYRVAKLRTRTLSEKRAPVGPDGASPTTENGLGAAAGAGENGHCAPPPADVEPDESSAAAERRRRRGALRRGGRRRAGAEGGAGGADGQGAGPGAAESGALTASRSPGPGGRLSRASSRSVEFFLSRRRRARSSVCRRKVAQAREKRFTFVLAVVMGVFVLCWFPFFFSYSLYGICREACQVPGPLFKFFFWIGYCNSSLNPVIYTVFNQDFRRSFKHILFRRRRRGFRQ
Experiment [7] in a line: inhibitors of larval lipid processing in zebrafish, primary screen, whole organism, PED6 fluorescence, gall bladder and intestine (AID 686;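 active means a full or partial loss of lipid-probe fluorescence in the fish gall bladder, intestine or both, judged by eye; inactive means no fluorescence loss, or compound toxic to the fish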;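 further: larvae 5 to 7 days old with five fish per well; signal comes from phospholipase A2 cleavage of quenched PED6 carried via bile; overnight exposure to compound and PED6 before scoring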). The note with it: Zebrafish larvae PED6 lipid processing, fluorescence scoring; screened at 20 µM (by protocol). Put shortly:
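Doses: 20 µM single dose. Test system: live zebrafish larvae aged 5-7 days, whole organism. Quantity: five larvae per well. Measured by: By-eye fluorescence microscopy. Reagent: ingested quenched lipid PED6 at 100 nM. Read-out: visual per-well fluorescence inhibition score. Times: overnight exposure of larvae to compound plus PED6.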

A short description of experiment [8]: inhibitors of Sendai virus-induced IRF3 signaling, primary screen, TLR/RLR signaling modifier project, cell-based, Sendai virus stimulus, luciferase, 10K MLSCN set (AID 602276;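 active means inhibition at or above 50% at 10 µM; inactive means inhibition below 50%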;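 further: firefly luciferase from ISG56 promoter only with Renilla not read in this screen; 0% = Sendai virus plus DMSO and 100% = medium plus DMSO without virus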). The note with it: HEK293 RL24 IRF3 luciferase reporter, at 10 µM, stronger effect = higher value.
The nature of experiment [9]: inhibitors of poly I:C-induced TLR3 signaling, primary screen, cell-based, poly I:C stimulus, luciferase, 10K MLSCN set (AID 602277). To be noted: HEK293-TLR3 RL24 IRF3 luciferase reporter, at 10 µM, stronger effect = higher value.

Each structure is given as a SMILES string. Calls of active or inactive are those of the source.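 How the source made its calls, unless noted: active means inhibition of the reporter signal at or above 50%; inactive means inhibition below 50%.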

As to `Cc1cc(NC(=O)C(C)(C)C)no1`, the cell count in experiment [1] turned out to be 507. Moreover, the inhibition in [1] was -8.7% (inactive); in experiment [3], -50.6% (inactive); in experiment [8] it was 16.1% (inactive); in experiment [9], 20.8% (inactive). The inhibition of aggregation in experiment [2] was -18% (inactive). The results for the nuclei count in experiment [2] and in experiment [3] were 118% and 124%, respectively. Further, the fluorescence slope in [4] is -0.29 (inactive). For the same molecule, the NADPH fluorescence slope in experiment [5] is -1.1e-05 (inactive). The slope in experiment [6] is 0.005 (inactive). The molecule was classed as inactive in experiment [7].
On to `O=S(=O)(c1cccc2c(S(=O)(=O)N3CCCC3)cccc12)N1CCCC1`, for which the cell count in [1] was 250. For the same molecule, the inhibition in experiment [1] is -13.4% (inactive); in experiment [3] it was -17.4% (inactive); in [8] it was 18.2% (inactive); in experiment [9], 21.9% (inactive). The inhibition of aggregation in experiment [2] was -7.2% (inactive). Further, the nuclei count in experiment [2] was determined as 118%; in experiment [3], 88.6%. In [4], the fluorescence slope is -0.355 (inactive). Further, in [5], the NADPH fluorescence slope was 6.6e-06 (inactive). Besides, the slope in [6] was 0.00452 (inactive). Further, the molecule was classed as inactive in experiment [7].
Regarding `CCOC(=O)c1ccc(NC(=O)N2CCN(Cc3cccc(F)c3)CC2)cc1`, in [1], the cell count is 688. The inhibition in [1] was -1.4% (inactive); in experiment [3], -126% (inactive); in experiment [8], 5.73% (inactive); in experiment [9], 7.2% (inactive). Also, in experiment [2], the inhibition of aggregation was -19% (inactive). The nuclei count in experiment [2] was 97.2%; in experiment [3] it was 109%. In experiment [4], the fluorescence slope is -0.424 (inactive). Also, the NADPH fluorescence slope in [5] was -5e-05 (inactive). The slope in [6] is 0.00506 (inactive). Moreover, the molecule was called inactive in [7].
For `Cc1nnc(SCC(=O)NCc2ccc3c(c2)OCO3)s1`, the cell count in experiment [1] came to 418. Further, the inhibition in [1] is 3.1% (inactive); in [3], -57% (inactive); in experiment [8] it was 5.5% (inactive); in [9], 11.6% (inactive). Also, the inhibition of aggregation in experiment [2] was -12% (inactive). The nuclei count in [2] was 101%; in [3] it was 106%. Further, the fluorescence slope in experiment [4] was -0.468 (inactive). The NADPH fluorescence slope in experiment [5] is -4.3e-05 (inactive). Also, in [6], the slope is 0.00565 (inactive). The result in experiment [7] was inactive.
`COc1ccc(OC)c(N(CC(=O)Nc2cccnc2)S(=O)(=O)c2ccc(OC)c(OC)c2)c1`: the cell count in experiment [1] is 722. The inhibition was 7.9% (inactive) in experiment [1], -37.3% (inactive) in experiment [3], 18.6% (inactive) in experiment [8] and 21.4% (inactive) in experiment [9]. Moreover, the inhibition of aggregation in [2] is -6.2% (inactive). In addition, the nuclei count turned out to be 97% in [2] and 94.1% in experiment [3]. For the same molecule, the fluorescence slope in experiment [4] is -0.456 (inactive). Also, the NADPH fluorescence slope in experiment [5] is -5.3e-05 (inactive). For the same molecule, in experiment [6], the slope is 0.00497 (inactive). Further, the outcome in experiment [7] was inactive.
Regarding `O=C(/C=C/N1CCOCC1)c1ccc(-c2ccccc2)cc1`, in [1], the cell count is 617. Moreover, the inhibition in experiment [1] was -4.7% (inactive); in [3], 33.9% (inactive); in experiment [8], -22.9% (inactive); in [9] it was -53.1% (inactive). In addition, the inhibition of aggregation in experiment [2] is 8.3% (inactive). For the same molecule, the results for the nuclei count in experiment [2] and in experiment [3] were 112% and 101%, respectively. The fluorescence slope in experiment [4] is -0.398 (inactive). The NADPH fluorescence slope in experiment [5] was -4.3e-05 (inactive). Besides, the slope in [6] was 0.00595 (inactive). Also, the outcome in experiment [7] was inactive.
On to `O=C(c1ccco1)c1nnn(Cc2ccccc2)c1-c1ccccc1`, for which the cell count in [1] is 346. For the same molecule, the inhibition was -4.3% (inactive) in experiment [1], -90% (inactive) in experiment [3], -4.9% (inactive) in [8] and 0.479% (inactive) in [9]. In addition, the inhibition of aggregation in experiment [2] was 4% (inactive). The nuclei count in [2] turned out to be 122%; in experiment [3] it was 116%. Further, the fluorescence slope in [4] is -0.347 (inactive). Further, the NADPH fluorescence slope in experiment [5] was 7.1e-06 (inactive). Also, in experiment [6], the slope was 0.00349 (inactive). The molecule was classed as inactive in experiment [7].
As for `Cc1cccc(N(CC(=O)N2CCCC2)S(=O)(=O)c2ccccc2)c1C`, in experiment [1], the cell count stood at 288. Also, the inhibition in experiment [1] is -2.3% (inactive); in experiment [3] it was -156% (inactive); in experiment [8] it was -11.4% (inactive); in experiment [9] it was -6.79% (inactive). In experiment [2], the inhibition of aggregation is 23.9% (inactive). Also, the nuclei count worked out at 87.6% in [2] and 98.1% in experiment [3]. Also, the fluorescence slope in [4] was -0.423 (inactive). For the same molecule, the NADPH fluorescence slope in experiment [5] was -4.5e-05 (inactive). Further, the slope in [6] was 0.00511 (inactive). Also, the molecule was classed as inactive in experiment [7].
As for `O=C(CN1CCSCC1)N1CCc2[nH]c3ccc(Br)cc3c2C1`, in experiment [1], the cell count was determined as 691. Moreover, the inhibition in experiment [1] is 3.4% (inactive); in experiment [3], 28.3% (inactive); in [8], 10.7% (inactive); in experiment [9], 7.8% (inactive). Moreover, the inhibition of aggregation in [2] was 21.5% (inactive). Further, the nuclei count was determined as 99.4% in [2] and 102% in experiment [3]. In addition, the fluorescence slope in experiment [4] was -0.384 (inactive). Besides, the NADPH fluorescence slope in experiment [5] was -5.2e-05 (inactive). In addition, in [6], the slope was 0.00508 (inactive). Moreover, the call in [7] was inactive.
`COc1ccc(Cl)c(N2CCN(CCCNC(=O)Nc3ccc(C)cc3)CC2)c1`: the cell count in experiment [1] amounted to 320. In addition, the inhibition was 2.4% (inactive) in experiment [1], 16% (inactive) in experiment [3], 2.1% (inactive) in experiment [8] and -5.24% (inactive) in [9]. Moreover, the inhibition of aggregation in experiment [2] is -10.7% (inactive). In addition, the results for the nuclei count in experiment [2] and in experiment [3] were 98.8% and 108%, respectively. In addition, the fluorescence slope in [4] is -0.479 (inactive). In addition, in [5], the NADPH fluorescence slope is -5.7e-05 (inactive). Besides, the slope in experiment [6] was 0.0037 (inactive). Moreover, the molecule was classed as inactive in [7].
Turning to `Cc1ccc2nc3c(cc2c1)CN(Cc1ccco1)C(=NCC1CCCO1)S3` (stereo not drawn), in experiment [1], the cell count is 543. For the same molecule, the inhibition in experiment [1] was 0.7% (inactive); in experiment [3], -2.1% (inactive); in experiment [8], 13.9% (inactive); in experiment [9], 11.5% (inactive). Also, in [2], the inhibition of aggregation was 28.7% (inactive). Besides, the results for the nuclei count in experiment [2] and in experiment [3] were 82.4% and 106%, respectively. The fluorescence slope in experiment [4] was -0.372 (inactive). In experiment [5], the NADPH fluorescence slope was -6.6e-05 (inactive). For the same molecule, the slope in [6] was 0.00724 (inactive). For the same molecule, the call in [7] was inactive.
As for `Cc1cccc(C)c1NC(=O)COC(=O)c1nonc1N`, the cell count in experiment [1] was found to be 429. Besides, the inhibition is -1.3% (inactive) in experiment [1], 32.7% (inactive) in [3], 4.72% (inactive) in experiment [8] and 2% (inactive) in experiment [9]. The inhibition of aggregation in [2] is 3.6% (inactive). For the same molecule, the nuclei count in [2] was found to be 99.3%; in experiment [3] it was 87.2%. The fluorescence slope in [4] was -0.34 (inactive). Further, in experiment [5], the NADPH fluorescence slope is -6.4e-05 (inactive). The slope in experiment [6] is 0.0052 (inactive). For the same molecule, in experiment [7], the molecule was classed as inactive.
As to `CCn1c(SCC(=O)Nc2ccc3c(c2)OCO3)nnc1-c1cnccn1`, the cell count in experiment [1] was found to be 542. The inhibition in [1] was -3.4% (inactive); in experiment [3] it was -72.2% (inactive); in experiment [8], 15.5% (inactive); in [9], 16.7% (inactive). Also, in [2], the inhibition of aggregation is 1.7% (inactive). For the same molecule, the nuclei count in experiment [2] stood at 89.2%; in experiment [3], 118%. In experiment [4], the fluorescence slope is -0.437 (inactive). In addition, the NADPH fluorescence slope in [5] was -5.6e-05 (inactive). For the same molecule, in experiment [6], the slope is 0.00469 (inactive). The result in [7] was inactive.
As for `c1ccc(-c2nnc(SCc3nc4ccccc4[nH]3)o2)cc1`, the cell count in experiment [1] was 285. Moreover, the inhibition in experiment [1] is 8.2% (inactive); in experiment [3], 34.3% (inactive); in experiment [8] it was 12.6% (inactive); in experiment [9] it was -7.21% (inactive). Further, the inhibition of aggregation in experiment [2] was -3.4% (inactive). Further, the figures for the nuclei count in [2] and in experiment [3] were 94.1% and 87.8%, respectively. The fluorescence slope in experiment [4] is -0.304 (inactive). Moreover, the NADPH fluorescence slope in experiment [5] is -1.4e-05 (inactive). In addition, the slope in [6] is 0.00613 (inactive). In [7], the result was inactive.

As a reminder, the inhibition is the change of the read-out against control, counted positive when it falls.
